Series [1] in a line: Half-life values were derived from the decay rate constant (k) by fitting the concentration and time values to the exponential decay function at pH 7. Format: ADME. The gist of the method: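 Compounds at 20 μM in 25 mM K2PO4 buffer, pH 7, room temperature; aliquots taken over time and quantified by C18 reverse-phase HPLC (UV 250 nm, external calibration). t1/2 = ln(2)/k, with k from fitting concentration vs time to C = C0e^(-kt).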

A short description of series [2]: The rate of hydrolytic cleavage in plasma was assessed by incubating compounds (30 uM) at 37 degrees Celsius with human plasma adjusted to pH 7. Format: ADME. The gist of the method:
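Human plasma brought to pH 7 with K2PO4 (50 mM final), compounds at 30 μM, 37 °C. Timed aliquots quenched with 2 volumes acidified acetonitrile and centrifuged. Supernatant quantified by reverse-phase HPLC at 250 nm. t1/2 from single-exponential decay fit, t1/2 = ln(2)/k.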

The subject of series [3] is Rattus norvegicus. Put plainly: In vivo potency for inhibition of LPS-induced hypotension in rat by intra arterial (i.a.) administration. Format: functional. An outline of the steps:
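Rats recovered ≥1 h after surgery; baseline arterial pressure normalized to 100 mmHg. Compound given intraarterially in DMSO/PEG 400/45% hydroxypropyl-β-cyclodextrin/0.9% saline (2.5:20:30:47.5) 15 min before an i.a. bolus of E. coli LPS 0111:B4, 25 mg/kg in PBS pH 7.4. Pressure read every 1 min. Percent inhibition from area under the pressure–time curve versus vehicle.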

The species named for series [4] is Oryctolagus cuniculus. The series can be described thus: Inhibitory activity was determined in PAF-induced serotonin release from rabbit platelets. In kind it is functional.
The subject of series [5] is Rattus norvegicus. The series can be described thus: In vivo potency for inhibition of PAF-induced cutaneous vascular permeability in rat by intravenous administration. In kind it is functional.
Series [6] has as its system Rattus norvegicus. The series can be described thus: In vivo potency for complete inhibition of LPS-induced intestinal damage in rat by intravenous administration. Format: functional. An outline of the steps: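 Sprague–Dawley rats, 200–225 g. Compound or vehicle (25 mM sodium acetate, pH 4) given i.v. via tail vein, then LPS 25 mg/kg 30 min later. Rats killed 30 min after LPS; luminal rinse of a 15 cm intestinal segment from the duodenum assayed for hemoglobin by hemoglobinometer against standards.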

Here are results for 9 compounds from ChEMBL document CHEMBL1127694, “N-(acyloxyalkyl)pyridinium salts as soluble prodrugs of a potent platelet activating factor antagonist” (J Med Chem, 1994).

Structures are written as SMILES.

As a reminder, the half-life is how long it takes for the measured level to halve. A high value points to slow decline. Turning to `COC(=O)[C@@H]1CCCN1C(=O)OC[n+]1cccc([C@H]2SCc3c(C(=O)c4cn(C(=O)N(C)C)c5cc(-c6ccc(F)cc6)ccc45)ccn32)c1.[Cl-]`, the half-life in series [1] was determined as 128 h. This compound also registered a half-life at 30 µM in series [2] of 2.67 h.

In series [1], `CN(C)C(=O)n1cc(C(=O)c2ccn3c2CS[C@@H]3c2ccc[n+](COC(=O)c3ccccc3)c2)c2ccc(-c3ccc(F)cc3)cc21.[Cl-]` displayed a half-life of 8.5 h. In addition, the half-life at 30 µM in series [2] worked out at 0.0167 h.

In turn, `CC(OC(=O)C(C)(C)C)[n+]1cccc([C@H]2SCc3c(C(=O)c4cn(C(=O)N(C)C)c5cc(-c6ccc(F)cc6)ccc45)ccn32)c1.[Cl-]` (stereo not given in full) gave a half-life in series [1] of 17.6 h. The half-life at 30 µM in series [2] amounted to 0.518 h.

In turn, `CN(C)C(=O)OC[n+]1cccc([C@H]2SCc3c(C(=O)c4cn(C(=O)N(C)C)c5cc(-c6ccc(F)cc6)ccc45)ccn32)c1.[Cl-]` gave a half-life in series [1] greater than 167 h. In addition, the half-life at 30 µM in series [2] is greater than 10 h.

In series [1], `CN(C)C(=O)n1cc(C(=O)c2ccn3c2CS[C@@H]3c2ccc[n+](COC(=O)C(C)(C)C)c2)c2ccc(-c3ccc(F)cc3)cc21.[Cl-]` gave a half-life of 45.3 h. In series [2], the half-life at 30 µM was 0.347 h.

For `CC(=O)OC[n+]1cccc([C@H]2SCc3c(C(=O)c4cn(C(=O)N(C)C)c5cc(-c6ccc(F)cc6)ccc45)ccn32)c1.[Cl-]`, in series [1], the half-life worked out at 9 h. This compound yielded a half-life at 30 µM in series [2] of 0.0433 h.

On to `Cc1oc(=O)oc1C[n+]1cccc([C@H]2SCc3c(C(=O)c4cn(C(=O)N(C)C)c5cc(-c6ccc(F)cc6)ccc45)ccn32)c1.[Cl-]`, for which the half-life in series [1] was 4.1 h. For the same compound, the half-life at 30 µM in series [2] came out at 0.0467 h.

`COC(=O)OC[n+]1cccc([C@H]2SCc3c(C(=O)c4cn(C(=O)N(C)C)c5cc(-c6ccc(F)cc6)ccc45)ccn32)c1.[Cl-]`: the half-life in series [1] is 1.6 h. This compound also came in with a half-life at 30 µM in series [2] of 0.0167 h.

A word on the ED50: it is the dose that gives a 50% effect, or the effect in half of the subjects. A higher ED50 goes with a need for a large dose. For the compound `CN(C)C(=O)n1cc(C(=O)c2ccn3c2CS[C@@H]3c2cccnc2)c2ccc(-c3ccc(F)cc3)cc21`, the ED50 in series [3] turned out to be 0.01 mg/kg; in series [5], 0.006 mg/kg. Besides, the Kb in series [4] is 1.1 nM. In addition, the Dose in series [6] was determined as 0.1 mg/kg.
